Source: ChEMBL document CHEMBL2311404, “Synthesis, antibacterial activity and docking of 14-membered 9-O-(3-arylalkyl) oxime 11,12-cyclic carbonate ketolides” (2013)
≈ marks a conversion by molar mass, not a printed value.

Columns and labels:
Format in all cases: functional
Streptococcus pneumoniae [1] = experiment: Ratio of clarithromycin MIC to compound MIC for penicillin-resistant, constitutive MLS-resistant Streptococcus pneumoniae PU 11 expressing erm and mef genes
[2] = test system: Staphylococcus haemolyticus; experiment: Antibacterial activity against methicillin-resistant, constitutive MLS-resistant, coagulase-deficient Staphylococcus haemolyticus PU 19 expressing ermA gene by broth microdilution method
Summary of the method: (§1)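 Clinical isolates confirmed by 16S rDNA sequencing. MIC determined by broth microdilution following CLSI recommendations. Quality-control strains were S. aureus ATCC 29213 and S. pneumoniae ATCC 49619. Azithromycin and clarithromycin were run in parallel as reference agents.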

[3] = test system: Staphylococcus epidermidis; experiment: Ratio of clarithromycin MIC to compound MIC for methicillin-susceptible, inducible MLS-resistant Staphylococcus epidermidis E 1
Streptococcus pneumoniae [4] = experiment: Ratio of azithromycin MIC to compound MIC for penicillin-resistant, constitutive MLS-resistant Streptococcus pneumoniae PU 11 expressing erm and mef genes
Streptococcus pneumoniae [5] = experiment: Ratio of clarithromycin MIC to compound MIC for penicillin-susceptible Streptococcus pneumoniae PU 09 expressing mef gene
Staphylococcus hominis [6] = experiment: Antibacterial activity against methicillin-resistant, inducible MLS-resistant, coagulase-deficient Staphylococcus hominis E 3 by broth microdilution method; summary of the method: as §1
Staphylococcus hominis [7] = experiment: Ratio of azithromycin MIC to compound MIC for methicillin-resistant, inducible MLS-resistant, coagulase-deficient Staphylococcus hominis E 3
[8] = test system: Staphylococcus epidermidis; experiment: Ratio of azithromycin MIC to compound MIC for methicillin-susceptible, inducible MLS-resistant Staphylococcus epidermidis E 1
[9] = test system: Staphylococcus haemolyticus; experiment: Ratio of azithromycin MIC to compound MIC for methicillin-resistant, constitutive MLS-resistant, coagulase-deficient Staphylococcus haemolyticus PU 19 expressing ermA gene
Streptococcus pyogenes [10] = experiment: Ratio of azithromycin MIC to compound MIC for constitutive MLS-resistant Streptococcus pyogenes A2
Streptococcus pyogenes [11] = experiment: Antibacterial activity against constitutive MLS-resistant Streptococcus pyogenes A2 by broth microdilution method; summary of the method: as §1
[12] = test system: Staphylococcus haemolyticus; experiment: Ratio of clarithromycin MIC to compound MIC for methicillin-resistant, constitutive MLS-resistant, coagulase-deficient Staphylococcus haemolyticus PU 19 expressing ermA gene
Streptococcus pneumoniae [13] = experiment: Antibacterial activity against penicillin-susceptible Streptococcus pneumoniae PU 09 expressing mef gene by broth microdilution method
Summary of the method: (§2)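 MIC by broth microdilution following CLSI recommendations. Clinical isolates were identified by 16S rDNA sequencing and labeled by genotype and phenotype. S. aureus ATCC 29213 and S. pneumoniae ATCC 49619 served as control strains, with azithromycin and clarithromycin as reference agents.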

[14] = test system: Staphylococcus epidermidis; experiment: Ratio of azithromycin MIC to compound MIC for methicillin-resistant, constitutive MLS-resistant Staphylococcus epidermidis E 2
[15] = test system: Staphylococcus epidermidis; experiment: Antibacterial activity against methicillin-susceptible, inducible MLS-resistant Staphylococcus epidermidis E 1 by broth microdilution method; summary of the method: as §1
Staphylococcus hominis [16] = experiment: Ratio of clarithromycin MIC to compound MIC for methicillin-resistant, inducible MLS-resistant, coagulase-deficient Staphylococcus hominis E 3
Streptococcus pneumoniae [17] = experiment: Antibacterial activity against erythromycin-sensitive Streptococcus pneumoniae ATCC 49619 by broth microdilution method; summary of the method: as §2
Streptococcus pyogenes [18] = experiment: Antibacterial activity against erythromycin-susceptible Streptococcus pyogenes A3 by broth microdilution method; summary of the method: as §2
[19] = test system: Staphylococcus epidermidis; experiment: Antibacterial activity against methicillin-resistant, constitutive MLS-resistant Staphylococcus epidermidis E 2 by broth microdilution method; summary of the method: as §1
Streptococcus pneumoniae [20] = experiment: Antibacterial activity against penicillin-resistant, constitutive MLS-resistant Streptococcus pneumoniae PU 11 expressing erm and mef genes by broth microdilution method; summary of the method: as §1
Staphylococcus aureus [21] = experiment: Antibacterial activity against erythromycin-susceptible Staphylococcus aureus ATCC 29213 by broth microdilution method; summary of the method: as §2
[22] = test system: Streptococcus dysgalactiae; experiment: Antibacterial activity against erythromycin-resistant Streptococcus dysgalactiae A1 expressing efflux pump by broth microdilution method; summary of the method: as §1
Staphylococcus aureus [23] = experiment: Antibacterial activity against methicillin-resistant, inducible MLS-resistant Staphylococcus aureus PU 32 expressing ermA gene by broth microdilution method; summary of the method: as §1
[24] = test system: Streptococcus dysgalactiae; experiment: Ratio of clarithromycin MIC to compound MIC for erythromycin-resistant Streptococcus dysgalactiae A1 expressing efflux pump
Streptococcus pyogenes [25] = experiment: Ratio of clarithromycin MIC to compound MIC for constitutive MLS-resistant Streptococcus pyogenes A2
[26] = test system: Staphylococcus epidermidis; experiment: Ratio of clarithromycin MIC to compound MIC for methicillin-resistant, constitutive MLS-resistant Staphylococcus epidermidis E 2
Streptococcus pneumoniae [27] = experiment: Antibacterial activity against penicillin-susceptible, constitutive MLS-resistant Streptococcus pneumoniae PU 27 expressing erm gene by broth microdilution method; summary of the method: as §1
Staphylococcus aureus [28] = experiment: Antibacterial activity against methicillin-resistant, constitutive MLS-resistant Staphylococcus aureus PU 20 expressing ermC gene by broth microdilution method; summary of the method: as §1
Staphylococcus aureus [29] = experiment: Antibacterial activity against methicillin-sensitive, inducible MLS-resistant Staphylococcus aureus PU 64 expressing ermA gene by broth microdilution method; summary of the method: as §1

Row | SMILES | MIC [2] [mg/L] | MIC (Staphylococcus hominis [6]) [mg/L] | MIC (Streptococcus pyogenes [11]) [mg/L] | MIC (Streptococcus pneumoniae [13]) [mg/L] | MIC [15] [mg/L] | MIC (Streptococcus pneumoniae [17]) [mg/L] | MIC (Streptococcus pyogenes [18]) [mg/L] | MIC [19] [mg/L] | MIC (Streptococcus pneumoniae [20]) [mg/L] | MIC (Staphylococcus aureus [21]) [mg/L] | MIC [22] [mg/L] | MIC (Staphylococcus aureus [23]) [mg/L] | MIC (Streptococcus pneumoniae [27]) [mg/L] | further results
1 | CC[C@H]1OC(=O)[C@H](C)C(=O)[C@H](C)[C@@H](O[C@@H]2O[C@H](C)C[C@H](N(C)C)[C@H]2O)[C@](C)(OC)C[C@@H](C)/C(=N\OCC#Cc2cncc3ccccc23)[C@H](C)[C@H]2OC(=O)O[C@@]21C | 32 (≈ 40.3 µM) | 0.064 (≈ 0.0806 µM) | 16 (≈ 20.2 µM) | 0.032 (≈ 0.0403 µM) | 0.016 (≈ 0.0202 µM) | ≤ 0.008 | ≤ 0.008 | 32 (≈ 40.3 µM) | 16 (≈ 20.2 µM) | 0.016 (≈ 0.0202 µM) | 0.016 (≈ 0.0202 µM) | 0.032 (≈ 0.0403 µM) | 0.064 (≈ 0.0806 µM) | Ratio (Streptococcus pneumoniae [1]): >8; Ratio [3]: >16000; Ratio (Streptococcus pneumoniae [4]): >8; Ratio (Streptococcus pneumoniae [5]): 125; Ratio (Staphylococcus hominis [7]): >4000; Ratio [8]: >16000; Ratio [9]: >8; Ratio (Streptococcus pyogenes [10]): >8; Ratio [12]: >8; Ratio [14]: >8; Ratio (Staphylococcus hominis [16]): >4000; Ratio [24]: 500; Ratio (Streptococcus pyogenes [25]): >8; Ratio [26]: >8
2 | CC[C@H]1OC(=O)[C@H](C)[C@@H](O[C@H]2C[C@@](C)(OC)[C@@H](O)[C@H](C)O2)[C@H](C)[C@@H](O[C@@H]2O[C@H](C)C[C@H](N(C)C)[C@H]2O)[C@](C)(OC)C[C@@H](C)C(=O)[C@H](C)[C@@H](O)[C@]1(C)O [CLARITHROMYCIN] | > 256 | > 256 | > 256 | 4 (≈ 5.35 µM) | > 256 | 0.032 (≈ 0.0428 µM) | 0.032 (≈ 0.0428 µM) | > 256 | > 256 | 0.25 (≈ 0.334 µM) | 8 (≈ 10.7 µM) | 1 (≈ 1.34 µM) | 1 (≈ 1.34 µM) | MIC (Staphylococcus aureus [28]): > 256 mg/L; MIC (Staphylococcus aureus [29]): 2 mg/L (≈ 2.67 µM)
